# Screening results (PubChem BioAssay)
# Hits are enriched below; roughly 1.7% of the tested compounds scored in any of these assays.
# DNMT1 inh = human DNMT1 methyltransferase inhibitors, primary screen, biochemical, molecular beacon, fluorescence, HinP1I cleavage, uHTS; DNA (cytosine-5)-methyltransferase 1 (Homo sapiens), P26358; inhibition (reported as % activation of signal), % at 10 µM; 360,000 tested, 0.83% active; AID 588458, 2011; in the data active = inhibition above about 50%
# LMPTP block = LMPTP phosphatase inhibitors, primary screen, biochemical, fluorescence intensity, uHTS; inhibition, % at 20 µM; recombinant LMPTP-A, OMFP fluorogenic substrate; Low molecular weight phosphotyrosine protein phosphatase (Homo sapiens), P24666; 360,000 tested, 0.22% active; AID 651560, 2012;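 active = compounds that cut the enzyme signal by at least half of the control window in the single-dose screen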;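 note: plate controls were DMSO wells with enzyme plus substrate for no effect and substrate without enzyme for full effect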
#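 Assay system: LMPTP-A phosphatase enzyme | Input: 0.625 nM enzyme | Also added: Fluorogenic phosphatase substrate OMFP at 400 µM final | Compound dosing: One test concentration per compound, 20 µM, with 3% DMSO overall | Schedule: 50 min enzyme reaction at room temperature, protected from light | Signal: Fluorescence intensity | Benchmarks: no-enzyme and uninhibited controls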
# SUMO1-SIM PPI = modulators of SUMO1 protein-protein interactions, primary screen, biochemical, uHTS; 360,000 tested, 0.33% active; SUMO1 binding to a labelled peptide, TR-FRET, 1 h; inhibition, % at 20 µM; AID 602429, 2012; in the data active = inhibition above about 37%
# STEP block = STEP phosphatase inhibitors, primary screen, biochemical, fluorescence intensity, uHTS. Tyrosine-protein phosphatase non-receptor type 5 (Homo sapiens), P54829. recombinant STEP, OMFP fluorogenic substrate. inhibition, % at 20 µM. 360,000 tested, 0.25% active;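 active = inhibition at 20 µM, scaled per plate between control wells, above about 37%, limit read from the data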;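 note: 0% = DMSO with enzyme and substrate and 100% = substrate only without enzyme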
# Target sequence (P54829 whole entry, looked up): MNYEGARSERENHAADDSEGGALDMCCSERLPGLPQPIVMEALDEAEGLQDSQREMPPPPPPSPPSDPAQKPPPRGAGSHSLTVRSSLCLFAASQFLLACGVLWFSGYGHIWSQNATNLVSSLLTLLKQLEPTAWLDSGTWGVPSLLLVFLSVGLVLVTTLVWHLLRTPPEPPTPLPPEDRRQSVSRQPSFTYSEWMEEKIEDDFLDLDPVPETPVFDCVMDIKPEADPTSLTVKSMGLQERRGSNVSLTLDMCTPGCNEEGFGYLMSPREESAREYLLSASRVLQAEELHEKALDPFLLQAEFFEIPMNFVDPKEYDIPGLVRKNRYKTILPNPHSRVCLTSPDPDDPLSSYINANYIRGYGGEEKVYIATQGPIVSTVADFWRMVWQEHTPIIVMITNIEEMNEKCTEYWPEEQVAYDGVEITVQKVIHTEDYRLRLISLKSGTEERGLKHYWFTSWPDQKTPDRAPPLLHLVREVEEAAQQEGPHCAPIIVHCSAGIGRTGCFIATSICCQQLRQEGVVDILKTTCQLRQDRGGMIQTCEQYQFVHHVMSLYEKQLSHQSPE
#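 Material: STEP (striatal-enriched tyrosine phosphatase) enzyme, cell-free | Medium: 50 mM Bis-Tris pH 6.0 with 2.5 mM DTT and 0.005% Tween 20 | Read-out: Percent inhibition scaled to no-enzyme and uninhibited-enzyme controls, plate-pattern corrected | Signal: Fluorescence read at 480 nm ex / 540 nm em | Times: 20 min reaction, room temperature, in the dark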
# Scp-1 inhibitor = Scp-1 phosphatase inhibitors, primary screen, biochemical, colorimetric, uHTS | Carboxy-terminal domain RNA polymerase II polypeptide A small phosphatase 1 (Homo … | Recombinant Scp1, phosphopeptide, malachite green phosphate absorbance | inhibition, % at 20 µM | 340,000 tested, 0.88% active;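 active = inhibition above about 50% at 20 µM, limit read from the data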;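 note: plate controls were DMSO wells with enzyme for no effect and wells lacking enzyme for full effect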
#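 assay system = SCP-1 phosphatase catalytic domain, residues 76-261 | buffer or medium = 50 mM Tris acetate pH 5.5, 0.005% Tween-20, 10 mM MgCl2 | incubation = enzyme reaction 45 min at room temperature, colour 5 min, stabilisation 30 min | signal = Phosphate-binding colour reagent, absorbance read at 630 nm | measure = % inhibition at 20 µM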
# STEP inh conf = STEP phosphatase inhibitor hit confirmation, biochemical, fluorescence intensity, single concentration | recombinant STEP, OMFP fluorogenic substrate | inhibition, % at 20 µM | AID 623866, 2012 | 520 tested, 32% active | shares compounds with STEP block; call rule not given here;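 note: 0% = enzyme with substrate plus DMSO and 100% = substrate without enzyme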
# * marks the source's active call; other numbers are inactive results; / = no result shown.
SMILES,DNMT1 inh,LMPTP block,SUMO1-SIM PPI,STEP block,Scp-1 inhibitor,STEP inh conf
CC(=O)Nc1cccc(-c2ccnc3c2CC(C)(C(=O)Nc2ccc(Cl)cc2)O3)c1 (stereo not drawn),-13,2,8,-4,/,/
Cc1cc(C)cc(NC(=S)NC2CC3CCCC(C2)N3C2CCCC2)c1 (stereo not drawn),4,2,20,40*,-6,14
Cc1cc(-c2nnc3sc(-c4ccc(Cl)cc4Cl)nn23)n[nH]1,12,32,-2,86*,30,1
Cc1ccc(C(=S)N2CCN(Cc3ccccc3)CC2)s1,-2,2,1,78*,-8,42*
O=C(Nn1cnnc1)c1ccc(Br)s1,0,-1,5,118*,1,0
O=C(NC1CCCCCC1)C(=S)NC1CCCCC1,2,-1,0,57*,-6,31*
CC(C)OC1=CC(=O)OC(c2cccc(Cl)c2)C1 (stereo not drawn),/,-1,1,/,/,/
S=C1NC2=C(CCCC2=C2SCCS2)C(c2ccccc2)N1 (stereo not drawn),-4,0,-14,70*,1,60*
CC(OC(=O)c1cc(Br)ccc1O)C(=O)NC1(C#N)CCCCC1 (stereo not drawn),-1,0,-3,-1,-6,/
CCn1c(SCC(=O)N/N=C/C=C\c2ccccc2[N+](=O)[O-])nc2ccccc21,-4,2,-19,52*,-7,19
COc1cc(Cl)ccc1NC(=S)N(CCN1CCOCC1)C1CCN(C(C)=O)CC1,0,-2,-2,51*,0,8
CCOc1cc(C(=O)Nc2ccc(C(=O)NCCN(CC)CC)cc2)ccc1OCC(=O)N1CCOCC1,6,-1,5,3,-7,/
CCOC(=O)C1=CCN(S(=O)(=O)c2ccccc2Cl)C1c1cccc(C)c1 (stereo not drawn),-2,1,7,1,/,/
CCOC(=O)/C(C#N)=C/C=C1\C=Cc2ccccc2N1CC,-17,26,-93,17,-9,/
O=C(COc1ccc(/C=N/NC(=O)c2ccncc2)cc1)Nc1ccc([N+](=O)[O-])cc1,-2,9,42*,80*,-3,84*
COc1cccc(OC)c1C(=O)NNS(=O)(=O)c1ccc2ccccc2c1,2,0,0,0,-2,/
O=C(CSc1nccc(=O)[nH]1)NC1CCCC1,0,-1,7,0,-6,/
OCCN1CCN(C(=S)c2ccc(Cl)c(Cl)c2)CC1,-2,0,3,90*,-6,60*
O=C(CSc1ncn(-c2ccccc2)n1)Nc1nc2ccccc2s1,-4,0,1,-4,3,/
Cc1ccc2nc(Nc3ccc(F)cc3)c3nncn3c2c1,27,27,10,45*,-13,6
Nc1ccc(Oc2ncccn2)c(Cl)c1,0,2,-14,-5,5,/
Cc1ccc(-c2nc3ncccc3o2)cc1NC(=O)CC(C)C,2,13,3,85*,3,9.9*
Cn1cc(CC(=O)Nc2cccc(C#N)c2)c2ccccc21,-2,1,1,46*,-16,30*
Fc1ccc(-n2c(=S)[nH]c3cccnc32)cc1,5,1,1,65*,-4,17
Cc1c(S(=O)(=O)N(C)C2CCCCC2)c(=O)n(C)c(=O)n1C,5,-1,0,4,2,/
SMILES,DNMT1 inh,LMPTP block,SUMO1-SIM PPI,STEP block,Scp-1 inhibitor,STEP inh conf
CCOc1ccc2oc(C(=O)OCC(=O)NC3CCCC3)c(C)c2c1,5,1,0,1,0,/
COc1ccccc1CNC(=O)CSc1ccsc1[N+](=O)[O-],1,-1,-25,1,3,/
CC(C)c1ccc(N2C(=O)C(Cl)=C(N3CCOCC3)C2=O)cc1,0,1,-27,42*,-7,-7
Cc1ccc(COc2ccc(CNCCCN3CCCCCC3=O)cc2)cc1,1,-3,2,75*,1,8
CCCCNC(=O)c1cccc(C(=O)NCCCC)c1,1,-1,3,96*,-8,5
Cc1cccc2c(C(=O)N3CCN(c4ccccn4)CC3)cc(-c3cccc(Br)c3)nc12,-10,6,-4,69*,-1,19
Cc1cccc(C)c1NC(=O)CSCC(=O)O,1,0,-2,-4,-3,/
COc1ccc(NC(=O)c2ccc(N3C(=O)C4CC=C(Cl)CC4C3=O)cc2)cc1 (stereo not drawn),-16,3,-2,-3,5,/
Cc1ccc(C(=O)N/C(=C\c2ccccc2)C(=O)OCc2ccccc2)cc1,-6,2,0,60*,-11,18
Cc1ccc(C(=O)O)cc1-n1c(=O)n(Cc2ccccc2)c(=O)c2[nH]cnc21,5,1,-1,0,-9,/
COC(=O)c1ccc(NC(=O)c2cn(-c3ccccc3)nc2-c2ccncc2)cc1,-8,1,19,46*,6,-4
COc1ccc(/C=C(/NC(=O)c2ccc(C)cc2)C(=O)NCc2ccncc2)cc1,4,-2,-4,-2,-6,/
Nc1nnnn1/N=C/c1ccccc1O,-2,-1,-13,-1,-9,/
O=C(N/N=C/c1ccc([N+](=O)[O-])cc1)c1cccnc1,1,1,-27,-2,5,/
Cc1ccc(Cn2c(SCC(=O)Nc3cc(C)on3)nc3ccccc3c2=O)cc1,9,0,-1,41*,-11,-5
Cc1cccc(C)c1NC(=S)N(Cc1ccco1)C1CCN(C(C)C)CC1,2,1,3,46*,-5,8
Cn1cnnc1SCC(=O)Nc1ccccc1,0,-2,2,0,-6,/
CN(CC(=O)Nc1ccccc1Cl)C(=O)COC(=O)c1cccs1,3,-1,-1,-2,7,/
CC(C)c1onc(C(=O)NCCc2ccccc2)c1[N+](=O)[O-],-2,-1,-6,0,-4,/
CC(C)(C)NC(=O)Cn1nnc(-c2ccc(OCc3c(F)cccc3Cl)cc2)n1,1,2,5,1,-10,/
O=C1NC(=S)SC1=Cc1ccccc1Br,4,2,11,-1,-5,/
